In ChEMBL document CHEMBL1131579, “Nitroaromatic amino acids as inhibitors of neuronal nitric oxide synthase” (J Med Chem, 1998):

Columns and labels:
Nitric oxide synthase 1 [1] = biological target: T1, Nitric oxide synthase 1 (Rattus norvegicus, UniProt P29476); test: Inhibitory activity against isomeric form of Neuronal nitric oxide synthase measured by citrulline assay
Summary of the method: (§1)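 Rat brain cytosol as nNOS source. Incubated 20 min at ambient temperature with 10 μM purified L-[2,3-3H]arginine, 1 mM NADPH, 2 mM CaCl2 and varying inhibitor. Stopped with EGTA/EDTA/HEPES buffer, pH 5.5. [3H]citrulline separated on Dowex 50WX-8 (Na+) and counted by liquid scintillation. IC50 reported.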

Nitric oxide synthase 3 = biological target: T2, Nitric oxide synthase 3 (Bos taurus, UniProt P29473); test: Inhibitory activity of conversion of radiolabeled arginine to citrulline by isomeric form of nitric oxide synthase Endothelial nitric oxide synthase from cultured bovine aortic endothelial cells; type: cell-based, Endothelial cell
T2 sequence (P29473 whole entry): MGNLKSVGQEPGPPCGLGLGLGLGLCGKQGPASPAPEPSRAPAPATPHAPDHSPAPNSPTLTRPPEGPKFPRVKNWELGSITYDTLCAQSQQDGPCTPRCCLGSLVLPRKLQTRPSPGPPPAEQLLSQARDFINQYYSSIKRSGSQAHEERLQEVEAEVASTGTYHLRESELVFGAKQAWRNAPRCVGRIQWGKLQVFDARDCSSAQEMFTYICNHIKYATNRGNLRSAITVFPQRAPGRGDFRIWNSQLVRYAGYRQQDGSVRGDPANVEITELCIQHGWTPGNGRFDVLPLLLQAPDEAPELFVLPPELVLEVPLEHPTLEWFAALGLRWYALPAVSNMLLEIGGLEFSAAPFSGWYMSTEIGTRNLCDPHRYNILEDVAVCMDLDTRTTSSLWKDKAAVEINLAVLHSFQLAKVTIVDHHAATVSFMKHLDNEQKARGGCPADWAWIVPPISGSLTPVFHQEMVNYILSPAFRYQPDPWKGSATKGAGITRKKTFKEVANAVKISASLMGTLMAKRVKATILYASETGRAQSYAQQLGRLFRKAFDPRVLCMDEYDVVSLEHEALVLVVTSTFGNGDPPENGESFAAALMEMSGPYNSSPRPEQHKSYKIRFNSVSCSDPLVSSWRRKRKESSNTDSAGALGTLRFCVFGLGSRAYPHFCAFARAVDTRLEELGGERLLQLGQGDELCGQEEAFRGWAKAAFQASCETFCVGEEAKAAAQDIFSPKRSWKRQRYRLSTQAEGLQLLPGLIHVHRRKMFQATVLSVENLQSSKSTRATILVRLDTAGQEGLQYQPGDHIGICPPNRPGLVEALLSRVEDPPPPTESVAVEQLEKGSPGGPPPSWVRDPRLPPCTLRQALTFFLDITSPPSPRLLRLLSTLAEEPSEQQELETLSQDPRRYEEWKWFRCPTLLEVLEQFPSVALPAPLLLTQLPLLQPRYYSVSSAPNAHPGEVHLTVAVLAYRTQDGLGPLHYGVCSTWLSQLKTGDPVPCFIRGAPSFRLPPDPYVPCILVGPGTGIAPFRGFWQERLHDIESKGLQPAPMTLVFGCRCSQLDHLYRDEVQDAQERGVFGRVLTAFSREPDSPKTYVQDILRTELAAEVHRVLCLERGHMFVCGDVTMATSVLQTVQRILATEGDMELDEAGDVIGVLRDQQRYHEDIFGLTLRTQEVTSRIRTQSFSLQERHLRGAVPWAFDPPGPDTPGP
Summary of the method: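 eNOS taken from the CHAPS-solubilized particulate fraction of cultured bovine aortic endothelial cells. Incubated 20 min at ambient temperature with 10 μM L-[2,3-3H]arginine, 1 mM NADPH, 2 mM CaCl2 and graded inhibitor. Stopped at pH 5.5 with EGTA/EDTA; [3H]citrulline isolated on cation-exchange column and counted by scintillation. IC50.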

[2] = biological target: T3, Nitric oxide synthase, inducible (Mus musculus, UniProt P29477); test: Inhibition of radiolabeled arginine conversion to citrulline by isomeric form of Inducible nitric oxide synthase from mouse RAW 264.7 cells; type: cell-based
T3 sequence (P29477 whole entry): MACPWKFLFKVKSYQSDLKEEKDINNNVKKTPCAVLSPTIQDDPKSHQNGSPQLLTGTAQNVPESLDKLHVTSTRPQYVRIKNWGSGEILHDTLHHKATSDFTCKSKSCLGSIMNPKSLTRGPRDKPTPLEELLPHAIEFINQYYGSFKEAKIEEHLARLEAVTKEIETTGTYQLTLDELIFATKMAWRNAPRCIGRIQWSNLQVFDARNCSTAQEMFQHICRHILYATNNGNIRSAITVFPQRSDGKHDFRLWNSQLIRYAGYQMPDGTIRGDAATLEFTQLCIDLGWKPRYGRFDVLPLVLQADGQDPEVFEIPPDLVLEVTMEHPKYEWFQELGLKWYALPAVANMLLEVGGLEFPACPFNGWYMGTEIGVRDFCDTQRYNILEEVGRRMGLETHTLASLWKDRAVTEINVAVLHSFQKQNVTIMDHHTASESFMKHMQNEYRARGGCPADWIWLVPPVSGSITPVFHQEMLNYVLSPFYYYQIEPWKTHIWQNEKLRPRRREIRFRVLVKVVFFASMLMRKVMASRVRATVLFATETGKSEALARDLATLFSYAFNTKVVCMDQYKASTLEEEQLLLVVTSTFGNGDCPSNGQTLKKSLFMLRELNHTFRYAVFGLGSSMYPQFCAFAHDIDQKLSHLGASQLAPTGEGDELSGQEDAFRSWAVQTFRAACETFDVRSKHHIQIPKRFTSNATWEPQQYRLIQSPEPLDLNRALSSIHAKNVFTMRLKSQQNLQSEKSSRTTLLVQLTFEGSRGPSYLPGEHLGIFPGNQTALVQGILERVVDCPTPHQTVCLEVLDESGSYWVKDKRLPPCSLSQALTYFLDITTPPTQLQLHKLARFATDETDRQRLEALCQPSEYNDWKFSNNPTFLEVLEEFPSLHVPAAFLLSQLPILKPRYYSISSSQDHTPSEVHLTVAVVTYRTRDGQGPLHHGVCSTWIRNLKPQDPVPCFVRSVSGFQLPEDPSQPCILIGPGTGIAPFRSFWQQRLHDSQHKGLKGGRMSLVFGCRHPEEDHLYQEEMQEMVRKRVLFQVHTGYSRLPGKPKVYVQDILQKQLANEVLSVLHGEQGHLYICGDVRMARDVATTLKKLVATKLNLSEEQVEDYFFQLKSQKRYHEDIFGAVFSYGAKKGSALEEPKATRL
Summary of the method: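 Incubated 20 min at ambient temperature with 10 μM [3H]arginine, 1 mM NADPH, no Ca2+, and varying inhibitor. Stopped with EGTA/EDTA buffer, pH 5.5; [3H]citrulline separated on Dowex cation exchanger and counted by scintillation. IC50.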

Nitric oxide synthase 1 [3] = biological target: T1, Nitric oxide synthase 1; test: Inhibition of arginine to citrulline conversion by Neuronal nitric oxide synthase from rat brain; summary of the method: as §1
Rattus norvegicus [4] = organism: Rattus norvegicus; test: Inhibitory activity against N-methyl-D-aspartate (NMDA)-induced cyclic GMP accumulation in rat cerebellar slices; type: functional
Summary of the method: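 Cerebellar slices (0.3 mm, coronal and sagittal) from 8–10-day-old rats, preincubated 105 min in Krebs buffer under 95% O2/5% CO2 at 37 °C, then equilibrated 15 min. Test compound added, followed by 500 μM NMDA for 3 min. Stopped with 50 mM sodium acetate and flash-frozen in liquid nitrogen; cGMP measured by radioimmunoassay after sonication.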

Rattus norvegicus [5] = organism: Rattus norvegicus; test: Percent reversal of ACh-induced relaxation at 100 uM in rat thoracic aorta; type: functional
Rattus norvegicus [6] = organism: Rattus norvegicus; test: Effective concentration for reversal of ACh-induced relaxation in rat thoracic aorta; type: functional
Summary of the method: (§2)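 Male Sprague-Dawley rat (350–375 g) thoracic aortic rings, endothelium spared, held at 1.25 g resting tension in Krebs buffer (pH 7.4) with 5 μM indomethacin, 37 °C, 5% CO2 in O2. After 1 h equilibration: 1 μM phenylephrine precontraction, then 1 μM ACh relaxation to plateau. Cumulative inhibitor additions, each to plateau, give a concentration-response curve for reversal of the relaxation.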

Rattus norvegicus [7] = organism: Rattus norvegicus; test: Reversal of ACh-induced relaxation in rat thoracic aorta; type: functional; summary of the method: as §2
Rattus norvegicus [8] = organism: Rattus norvegicus; test: E max (%) calculated for reversal of ACh-induced relaxation in rat thoracic aorta; type: functional
Summary of the method: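 Male Sprague-Dawley rat (350–375 g) thoracic aortic rings, endothelium preserved, held at 1.25 g resting tension at 37 °C in Krebs buffer (pH 7.4) containing 5 μM indomethacin, gassed with 5% CO2 in O2. After 1 h equilibration, rings were precontracted with 1 μM phenylephrine and relaxed with 1 μM ACh. Inhibitor was then added cumulatively, plateau between additions, to build a reversal concentration-response curve.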

T1 sequence (P29476 whole entry): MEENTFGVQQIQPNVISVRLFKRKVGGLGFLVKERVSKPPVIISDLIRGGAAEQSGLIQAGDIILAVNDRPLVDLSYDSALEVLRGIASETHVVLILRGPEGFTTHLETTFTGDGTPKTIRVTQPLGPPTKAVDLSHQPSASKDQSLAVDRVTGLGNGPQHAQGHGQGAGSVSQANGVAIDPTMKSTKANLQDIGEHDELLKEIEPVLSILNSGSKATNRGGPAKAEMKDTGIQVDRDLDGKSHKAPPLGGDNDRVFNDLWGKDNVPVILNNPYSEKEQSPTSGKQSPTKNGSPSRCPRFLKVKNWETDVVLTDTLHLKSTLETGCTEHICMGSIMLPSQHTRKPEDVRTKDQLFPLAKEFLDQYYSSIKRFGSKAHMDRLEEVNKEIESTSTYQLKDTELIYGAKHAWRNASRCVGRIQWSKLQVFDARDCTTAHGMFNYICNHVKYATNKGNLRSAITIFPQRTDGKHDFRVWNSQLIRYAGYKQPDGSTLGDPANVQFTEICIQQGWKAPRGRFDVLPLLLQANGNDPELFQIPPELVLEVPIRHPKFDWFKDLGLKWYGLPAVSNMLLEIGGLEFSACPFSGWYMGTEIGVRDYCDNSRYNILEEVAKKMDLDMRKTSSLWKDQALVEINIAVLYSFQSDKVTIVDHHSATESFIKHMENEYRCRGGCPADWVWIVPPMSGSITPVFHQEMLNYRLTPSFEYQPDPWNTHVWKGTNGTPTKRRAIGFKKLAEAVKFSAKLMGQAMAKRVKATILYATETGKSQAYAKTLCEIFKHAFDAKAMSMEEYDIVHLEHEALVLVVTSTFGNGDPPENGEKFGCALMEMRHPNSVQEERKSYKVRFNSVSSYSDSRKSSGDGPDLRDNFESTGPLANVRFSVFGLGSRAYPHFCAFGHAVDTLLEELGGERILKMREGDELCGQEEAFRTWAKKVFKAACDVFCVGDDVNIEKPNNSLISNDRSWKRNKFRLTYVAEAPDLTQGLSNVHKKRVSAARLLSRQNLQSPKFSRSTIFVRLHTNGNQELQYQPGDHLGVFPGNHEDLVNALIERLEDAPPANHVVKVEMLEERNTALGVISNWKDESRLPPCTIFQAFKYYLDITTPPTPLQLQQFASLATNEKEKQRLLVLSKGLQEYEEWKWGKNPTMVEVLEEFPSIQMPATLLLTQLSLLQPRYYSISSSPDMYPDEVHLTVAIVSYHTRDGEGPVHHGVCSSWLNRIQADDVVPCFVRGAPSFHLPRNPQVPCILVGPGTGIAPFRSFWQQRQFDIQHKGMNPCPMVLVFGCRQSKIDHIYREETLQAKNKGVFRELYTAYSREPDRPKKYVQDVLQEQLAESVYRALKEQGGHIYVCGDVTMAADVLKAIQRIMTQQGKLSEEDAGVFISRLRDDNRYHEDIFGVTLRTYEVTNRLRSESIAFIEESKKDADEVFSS

| IC50 (Nitric oxide synthase 1 [1]) | IC50 (Nitric oxide synthase 3) | IC50 [2] | IC50 (Nitric oxide synthase 1 [3]) | SMILES | further results |
| --- | --- | --- | --- | --- | --- |
| 70 µM | – | – | – | Cc1ccc([N+](=O)[O-])c(N)c1 | – |
| > 100 µM | > 100 µM | > 100 µM | – | N[C@@H](CCCNc1ccc(F)cc1[N+](=O)[O-])C(=O)O | – |
| 30 µM | 60 µM | – | – | N[C@@H](CCCNc1c([N+](=O)[O-])cccc1[N+](=O)[O-])C(=O)O | – |
| – | – | > 100 µM | > 100 µM | Cc1ccc([N+](=O)[O-])c(NCC[C@H](N)C(=O)O)c1 | – |
| > 100 µM | – | > 100 µM | – | Cc1ccc(NCCC[C@H](N)C(=O)O)c([N+](=O)[O-])c1 | – |
| 100 µM | 100 µM | > 100 µM | – | N[C@@H](CCCNc1ccccc1[N+](=O)[O-])C(=O)O | – |
| – | 5 µM | 11 µM | 2.5 µM | Cc1ccc([N+](=O)[O-])c(NCCC[C@H](N)C(=O)O)c1 | IC50 (Rattus norvegicus [4]): 33 µM; Emax at 100 µM (Rattus norvegicus [5]): 41% |
| – | 9 µM | 4 µM | 5 µM | Cc1ccc([N+](=O)[O-])c(SCCC[C@H](N)C(=O)O)c1 | IC50 (Rattus norvegicus [4]): 37 µM |
| > 100 µM | – | > 100 µM | – | N[C@@H](CCCNc1ccc(C(=O)O)cc1[N+](=O)[O-])C(=O)O | – |
| – | – | > 100 µM | > 100 µM | Cc1cccc(NCCC[C@H](N)C(=O)O)c1 | – |
| – | 10 µM | 80 µM | 4 µM | Cc1ccc([N+](=O)[O-])c(OCCC[C@H](N)C(=O)O)c1 | – |
| – | 40 µM | 5 µM | 3 µM | Cc1ccc([N+](=O)[O-])c(NCCC[C@H](N)CO)c1 | EC50 (Rattus norvegicus [6]): 17 µM; Emax (Rattus norvegicus [7]): 106% |
| – | 20 µM | 9 µM | 2.5 µM | Cc1ccc([N+](=O)[O-])c(NCCCCN)c1 | – |
| 100 µM | – | – | – | N[C@@H](CCCNc1ccc([N+](=O)[O-])cc1[N+](=O)[O-])C(=O)O | – |
| > 100 µM | – | > 100 µM | – | N[C@@H](CCCNc1ccc(C(F)(F)F)cc1[N+](=O)[O-])C(=O)O | – |
| – | – | > 100 µM | > 100 µM | Cc1cccc(SCCC[C@H](N)C(=O)O)c1 | – |
| – | – | > 100 µM | > 100 µM | N[C@@H](CCCNc1cc(O)ccc1[N+](=O)[O-])C(=O)O | – |
| – | – | – | – | CNC(=N)NCCC[C@H](N)C(=O)O [TILARGININE] | EC50 (Rattus norvegicus [6]): 14 µM; IC50 (Rattus norvegicus [4]): 3 µM; Emax (Rattus norvegicus [8]): 119% |

| SMILES | IC50 (Nitric oxide synthase 1 [1]) | IC50 (Nitric oxide synthase 3) | IC50 [2] | IC50 (Nitric oxide synthase 1 [3]) | further results |
| --- | --- | --- | --- | --- | --- |
| N=C(NCCC[C@H](N)C(=O)O)N[N+](=O)[O-] [NITROARGININE] | – | – | 14 µM | – | EC50 (Rattus norvegicus [6]): 3 µM; IC50 (Rattus norvegicus [4]): 0.2 µM; Emax (Rattus norvegicus [8]): 138% |
